Data published in ChEMBL document CHEMBL3352174, “Identification of a New RXRα Antagonist Targeting the Coregulator-Binding Site” (ACS Med Chem Lett, 2014).
Calls of active or inactive are those of the source.

Key:
[1] = molecular target: T1, Retinoic acid receptor RXR-alpha (Homo sapiens) (UniProt P19793); assay: Antagonist activity against RXRalpha in human PC3 cells assessed as inhibition of AKT phosphorylation at 5 and 10 uM after 24 hrs by Western blotting method; type: cell-based; conditions: PC-3
T1 sequence (whole entry): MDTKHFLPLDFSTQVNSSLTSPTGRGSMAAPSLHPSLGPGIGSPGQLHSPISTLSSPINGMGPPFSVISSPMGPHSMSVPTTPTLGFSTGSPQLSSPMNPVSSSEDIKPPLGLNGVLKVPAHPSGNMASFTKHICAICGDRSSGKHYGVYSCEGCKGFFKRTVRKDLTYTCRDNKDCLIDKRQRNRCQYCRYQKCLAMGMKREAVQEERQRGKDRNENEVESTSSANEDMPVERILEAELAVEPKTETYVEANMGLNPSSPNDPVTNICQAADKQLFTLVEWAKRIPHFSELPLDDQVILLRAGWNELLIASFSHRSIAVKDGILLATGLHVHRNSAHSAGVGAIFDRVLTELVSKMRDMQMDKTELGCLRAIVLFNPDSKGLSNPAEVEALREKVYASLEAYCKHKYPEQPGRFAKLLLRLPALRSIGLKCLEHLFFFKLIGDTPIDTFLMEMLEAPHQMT

HepG2 = assay: Induction of apoptosis in human HepG2 cells assessed as PARP cleavage at 5 and 10 uM by immunoblotting method; type: functional, cell-based
Summary of the method: (§1)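 A549 or HepG2 cells were treated with compound for 24 h, with or without subsequent TNFα (20 ng/mL) for 30 min. Lysates were immunoblotted for PARP cleavage as the apoptosis marker. One of three to five similar experiments shown.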

A549 = assay: Induction of apoptosis in TNFalpha-stimulated human A549 cells assessed as PARP cleavage at 5 and 10 uM pre-treated for 24 hrs before TNFalpha addition by immunoblotting method; type: functional, cell-based; summary of the method: as §1
[2] = molecular target: T1, Retinoic acid receptor RXR-alpha (Homo sapiens); assay: Antagonist activity against RXRalpha delta80 mutant (unknown origin) expressed in human A549 cells assessed as reduction in TNFalpha-induced interaction of Myc-tagged RXRalpha- delta80 with p85alpha by co-immunoprecipitation assay; type: cell-based
Summary of the method: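 A549 cells were transfected with Myc-RXRα-Δ80 (truncated RXRα mimic) and treated with or without TNFα and/or compound. Anti-Myc immunoprecipitates were immunoblotted for endogenous p85α and Myc-RXRα-Δ80. One of three to five similar experiments shown.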

[3] = molecular target: T2, Estrogen receptor (Homo sapiens) (UniProt P03372); assay: Antagonist activity against estrogen receptor ligand binding domain (unknown origin) expressed in human MCF7 cells assessed as inhibition of propyl pyrazole-induced receptor transactivation at 10 uM after 18 hrs by luciferase reporter gene based mammalian one-hybrid assay; type: cell-based
T2 sequence (whole entry): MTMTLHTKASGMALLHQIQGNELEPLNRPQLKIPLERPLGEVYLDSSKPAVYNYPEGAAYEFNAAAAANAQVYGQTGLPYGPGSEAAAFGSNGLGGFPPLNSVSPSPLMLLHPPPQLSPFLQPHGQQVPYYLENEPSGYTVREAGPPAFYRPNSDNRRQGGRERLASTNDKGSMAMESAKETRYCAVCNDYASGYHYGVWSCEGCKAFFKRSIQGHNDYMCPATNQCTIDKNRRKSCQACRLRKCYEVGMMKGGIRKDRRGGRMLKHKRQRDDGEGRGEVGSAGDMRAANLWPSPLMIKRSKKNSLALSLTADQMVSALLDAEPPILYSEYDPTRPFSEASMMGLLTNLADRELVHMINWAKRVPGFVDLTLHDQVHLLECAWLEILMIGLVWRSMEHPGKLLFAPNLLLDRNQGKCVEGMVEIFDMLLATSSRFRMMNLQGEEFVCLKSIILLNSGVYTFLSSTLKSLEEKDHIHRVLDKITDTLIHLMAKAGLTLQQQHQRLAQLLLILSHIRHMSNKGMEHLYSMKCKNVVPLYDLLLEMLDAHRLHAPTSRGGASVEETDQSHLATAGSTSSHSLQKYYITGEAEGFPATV
Summary of the method: (§2)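 MCF-7 cells co-transfected with pG5-Luc and the pBind-LBD fusion: Nur77, RARγ or ER. Agonists were all-trans-RA 10⁻⁷ M for RARγ and Nur77, and propyl pyrazole triol 10 μM for ER. Compound at 10 μM for 18 h. Dual-luciferase read-out normalized to Renilla. Mean ± SD.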

[4] = molecular target: Nuclear receptor subfamily 4immunitygroup A member 1 (Homo sapiens) (UniProt P22736); assay: Antagonist activity against Nur77 ligand binding domain (unknown origin) expressed in human MCF7 cells assessed as inhibition of all-trans-RA-induced receptor transactivation at 10 uM after 18 hrs by luciferase reporter gene based mammalian one-hybrid assay; type: cell-based; summary of the method: as §2
[5] = molecular target: T3, Retinoic acid receptor gamma (Homo sapiens) (UniProt P13631); assay: Antagonist activity against RARgamma ligand binding domain (unknown origin) expressed in human MCF7 cells assessed as inhibition of ATRA-induced receptor transactivation at 10 uM after 18 hrs by luciferase reporter gene based mammalian one-hybrid assay; type: cell-based; summary of the method: as §2
T3 sequence (whole entry): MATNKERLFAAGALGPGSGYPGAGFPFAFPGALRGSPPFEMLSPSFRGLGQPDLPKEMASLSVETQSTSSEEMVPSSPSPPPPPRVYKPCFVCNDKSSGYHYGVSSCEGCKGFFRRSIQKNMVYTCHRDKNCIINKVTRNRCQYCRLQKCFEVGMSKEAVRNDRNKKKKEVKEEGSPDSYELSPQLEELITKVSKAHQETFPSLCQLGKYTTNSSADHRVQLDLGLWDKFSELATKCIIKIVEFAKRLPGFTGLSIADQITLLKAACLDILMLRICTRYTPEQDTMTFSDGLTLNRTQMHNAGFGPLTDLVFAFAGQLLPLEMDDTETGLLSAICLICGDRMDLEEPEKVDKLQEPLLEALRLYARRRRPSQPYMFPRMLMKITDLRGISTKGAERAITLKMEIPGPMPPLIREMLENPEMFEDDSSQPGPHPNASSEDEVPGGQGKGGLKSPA

[6] = molecular target: T4, Peroxisome proliferator-activated receptor gamma (Homo sapiens) (UniProt P37231); assay: Antagonist activity against PPARgamma ligand binding domain (unknown origin) expressed in human MCF7 cells assessed as inhibition of ROS-induced receptor transactivation at 10 uM after 18 hrs by luciferase reporter gene based mammalian one-hybrid assay; type: cell-based
T4 sequence (whole entry): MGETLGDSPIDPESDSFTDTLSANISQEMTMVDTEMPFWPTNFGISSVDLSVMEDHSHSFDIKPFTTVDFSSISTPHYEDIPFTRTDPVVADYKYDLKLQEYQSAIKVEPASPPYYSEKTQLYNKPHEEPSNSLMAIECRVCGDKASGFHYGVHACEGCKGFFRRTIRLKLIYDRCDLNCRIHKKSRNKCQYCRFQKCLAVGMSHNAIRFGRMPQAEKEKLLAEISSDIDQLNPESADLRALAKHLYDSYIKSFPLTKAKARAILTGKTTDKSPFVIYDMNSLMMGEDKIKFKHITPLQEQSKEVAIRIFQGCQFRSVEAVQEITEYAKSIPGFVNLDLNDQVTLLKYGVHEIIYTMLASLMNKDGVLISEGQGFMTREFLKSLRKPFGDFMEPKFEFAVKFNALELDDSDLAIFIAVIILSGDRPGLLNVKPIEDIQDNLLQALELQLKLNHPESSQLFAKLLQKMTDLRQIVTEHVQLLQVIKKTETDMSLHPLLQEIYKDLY

Nuclear receptor subfamily 4immunitygroup A member 1 (Homo sapiens), sequence (P22736 whole entry, the tested form may be a part): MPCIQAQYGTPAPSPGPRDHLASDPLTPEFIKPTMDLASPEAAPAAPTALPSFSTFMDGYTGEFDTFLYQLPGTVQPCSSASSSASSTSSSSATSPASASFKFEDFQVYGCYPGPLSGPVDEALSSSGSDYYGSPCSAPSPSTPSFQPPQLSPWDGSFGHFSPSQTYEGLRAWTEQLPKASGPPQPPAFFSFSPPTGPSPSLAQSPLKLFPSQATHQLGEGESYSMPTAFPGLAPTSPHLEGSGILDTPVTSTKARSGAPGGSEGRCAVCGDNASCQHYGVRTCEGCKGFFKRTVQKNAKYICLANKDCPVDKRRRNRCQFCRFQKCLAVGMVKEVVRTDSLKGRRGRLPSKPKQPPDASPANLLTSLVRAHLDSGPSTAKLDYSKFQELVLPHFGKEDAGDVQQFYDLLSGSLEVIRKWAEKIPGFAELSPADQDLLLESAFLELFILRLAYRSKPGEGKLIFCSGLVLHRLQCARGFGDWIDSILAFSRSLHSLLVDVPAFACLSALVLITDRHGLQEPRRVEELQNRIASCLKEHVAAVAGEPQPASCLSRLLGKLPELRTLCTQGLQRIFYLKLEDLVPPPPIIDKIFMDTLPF

Cc1cc(=O)oc2c(/C=N/NC(=O)CSc3nc4ccccc4s3)c(O)ccc12
inactive: inhibition [3] | inhibition [4]
active: inhibition [1] | Activity (HepG2) | Activity (A549) | inhibition [2] | inhibition [5] | inhibition [6]
